Data set [1] can be described thus: Inhibition of HIV1 gp120-mediated cell-cell fusion between viral envelope expressing in human HL2/3 cells to CD4/CCR5 receptor expressing in human TZM-bl cells after 1 hr by luciferase reporter gene assay. The format is cell-based. Particulars: Human immunodeficiency virus 1, HL2/3, 1 h. Background: In a reporter assay the amount or activity of a reporter protein is the signal.

The nature of data set [2]: Cytotoxicity against dog Cf2Th-CCR5 cells assessed as reduction in cell viability incubated for 48 hrs by XTT assay. The note with it: cf2th-ccr5, 48 h. The format is cell-based, Canis lupus familiaris.
The test system of the next data set is MT2. In words: (§1) Cytotoxicity against human MT2 cells assessed as reduction in cell viability incubated for 4 days by XTT assay. The format is cell-based. Particulars: mt2, 96 h, time 4 day. For orientation: Tetrazolium dyes change colour on reduction, which living cells bring about.
The nature of data set [3]: Induction viral infection in pseudovirus HIV1 ADA infected in dog Cf2Th-CCR5 cells incubated for overnight followed by pretreated for 30 mins and added to cells measured after 48 hrs by luciferase-based assay. Particulars: human immunodeficiency virus 1, cf2th-ccr5, 48.5 h. The format is cell-based.
Data set [4] relates to Human immunodeficiency virus 1. In words: Antiviral activity against HIV-1 ADA infected in human MOLT-4 cells assessed as reduction in viral transmission to TZM-bl cells incubated for 48 hrs by luciferase based assay. Particulars: Human immunodeficiency virus 1, ADA, MOLT-4, 48 h. Type of data set: functional, organism-based.
Data set [5] relates to Human immunodeficiency virus 1. The data set is described as follows: Antiviral activity against pseudovirus HIV-1 HXB-2 harboring Env M434I mutant infected in human U87.CD4.CXCR4 cells assessed as reduction in viral infection pretreated for 30 mins before viral infection and measured after 3 days by luciferase based assay. The format is functional, cell-based, M:B_HXB2R. Put shortly: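 Pseudoviruses made in HEK293T by co-transfecting an Env-deleted backbone (pSG3Δenv or pNL4-3.Luc.R-.E-) with an HXB-2 Env plasmid carrying single or double substitutions; Env sequences confirmed by sequencing. Virus pretreated 30 min with graded compound, added to U87-CD4-CXCR4 cells (1 × 10⁴/well, plated overnight), incubated 3 days. Cells lysed, luciferase measured, IC50 calculated.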

Data set [6] is described as follows: Cytotoxicity against human PBMC cells assessed as reduction in cell viability incubated for 1 hr followed by complete medium addition and measured after 48 hrs by XTT assay. Type of data set: cell-based.
Data set [7] has as its system Human immunodeficiency virus 1. In words: Antiviral activity against HIV-1 HXB-2 infected in human TZM-bl cells assessed as reduction in viral infection pretreated for 30 mins before viral infection and measured after 3 days by luciferase based single cycle infection assay. Type of data set: functional, organism-based. Particulars: Human immunodeficiency virus 1, M:B_HXB2R.

Another data set relates to TZM. The data set is described as follows: (§2) Cytotoxicity against human TZM-bl cells assessed as reduction in cell viability incubated for 3 days by XTT assay. Type of data set: cell-based. The note with it: tzm, 72 h, time 3 day.
A short description of data set [8]: Antiviral activity against HIV-1 3B infected in human MT2 cells assessed as reduction in viral infection pretreated for 30 mins before viral infection and measured after 4 days by ELISA based multi cycle infection assay. The format is functional, cell-based. The note with it: Human immunodeficiency virus 1, M:B_HXB2R. (An ELISA detects its analyte on a solid surface through an enzyme-linked reagent.)

The nature of data set [9]: as §2. The format is cell-based. The note with it: TZM-bl cells, time 3 day.
Data set [10] is described as follows: as §1. The format is cell-based. Particulars: MT2 cells, time 4 day.

Among the data in ChEMBL document CHEMBL4715822, “Structure-based lead optimization to improve antiviral potency and ADMET properties of phenyl-1H-pyrrole-carboxamide entry inhibitors targeted to HIV-1 gp120” (Eur J Med Chem, 2018) are IC50, CC50 and Activity values, retold here.

As usually defined, the IC50 is the concentration at which inhibition is half-maximal. In general, CC50 refers to the concentration at which the toxic effect on the cells reaches its halfway point. Compound `CC1(C)CC(NC(=O)C(=O)Nc2ccc(Cl)cc2)CC(C)(C)N1` came in with an IC50 in data set [1] of 9.1 µM. Also, the CC50 in data set [2] is more than 60 µM.

Turning to `NC[C@@H](NC(=O)c1ccc(-c2ccc(C(F)(F)F)cc2)[nH]1)c1ncc(CO)s1`, the CC50 in the data set with MT2 was 32 µM; in [2], 37.7 µM. Besides, the Activity entry in data set [3] is on record as “Non-Toxic”. In addition, the IC50 in [4] is 1000 nM; in [5], 970 nM. Further, in data set [6], the CC50 at 49 h stood at 61 µM.

With `Cc1c(F)cc(-c2ccc(C(=O)N[C@@H](CN)c3ncc(CO)s3)[nH]2)cc1F`, the IC50 was found to be 470 nM in data set [7] and 200 nM in [8]. The CC50 in the data set with TZM is 33.2 µM; in the data set with MT2 it was 27 µM.

`NC[C@@H](NC(=O)c1ccc(-c2cc(F)c(Cl)c(F)c2)[nH]1)c1ncc(CO)o1`: the CC50 at 72 h in data set [9] is 30.9 µM. Also, in [10], the CC50 at 96 h amounted to 44.7 µM.

Turning to `NC[C@@H](NC(=O)c1ccc(-c2cc(F)c(Cl)c(F)c2)[nH]1)c1nc(CO)cs1`, the values for the half-maximal cytotoxic concentration (CC50) with TZM and with MT2 were 27.7 µM and 29.6 µM, respectively.

In the case of `Cc1c(F)cc(-c2ccc(C(=O)N[C@@H](CN)c3nc(CO)cs3)[nH]2)cc1F`, the concentration for half-maximal inhibition (IC50) in data set [7] and in [8] was 180 nM throughout. Also, the CC50 with TZM is 18.5 µM; in the data set on MT2 it was 25.5 µM.

As to `Cc1c(F)cc(-c2ccc(C(=O)N[C@H](CN)c3ncc(CO)s3)[nH]2)cc1F`, the IC50 in data set [7] and in [8] was 200 nM in each case. Besides, the CC50 is 32.9 µM in the data set with TZM and 26.8 µM with MT2.

For the compound `NC[C@@H](NC(=O)c1ccc(-c2cc(F)c(C(F)(F)F)c(F)c2)[nH]1)c1ncc(CO)s1`, the CC50 at 72 h in data set [9] was determined as 23.5 µM. Further, the CC50 at 96 h in data set [10] is 15.5 µM.

In the case of `NC[C@H](NC(=O)c1ccc(-c2cc(F)c(Cl)c(F)c2)[nH]1)c1ncc(CO)s1`, the CC50 at 72 h in [9] came to 39.5 µM. In addition, the CC50 at 96 h in data set [10] was found to be 37 µM. Further, the CC50 at 49 h in data set [6] was more than 60 µM.

On to `CNC[C@H](NC(=O)c1ccc(-c2cc(F)c(Cl)c(F)c2)[nH]1)c1nc(CO)cs1`, for which the IC50 in [7] came to 230 nM; in data set [8], 180 nM. Further, the results for the CC50 with TZM and with MT2 were 18 µM and 18.8 µM, respectively.

As for `CC(C)(O)c1csc([C@H](CN)NC(=O)c2ccc(-c3cc(F)c(Cl)c(F)c3)[nH]2)n1`, the IC50 was determined as 230 nM in data set [7] and 250 nM in [8]. In addition, the CC50 with TZM came to 28.4 µM; in the data set with MT2, 16.6 µM.

`NC[C@@H](NC(=O)c1ccc(-c2ccc(C(F)(F)F)c(F)c2)[nH]1)c1nc(CO)c(CO)s1`: the figures for the IC50 in data set [7] and in data set [8] were 1800 nM and 2000 nM, respectively. The figures for the CC50 with TZM and in the data set on MT2 were more than 65.4 µM and 72.4 µM, respectively.

As to `COC(C)(C)c1csc([C@@H](CN)NC(=O)c2ccc(-c3cc(F)c(Cl)c(F)c3)[nH]2)n1`, the values for the IC50 in data set [7] and in data set [8] were 9300 nM and 6100 nM, respectively. Also, the CC50 is 39.6 µM in the data set on TZM and 29.5 µM in the data set on MT2.

Turning to `CNC[C@@H](NC(=O)c1ccc(-c2ccc(C(F)(F)F)cc2)[nH]1)c1nc(CO)cs1`, the IC50 in data set [7] came out at 620 nM; in [8] it was 600 nM. Besides, the results for the CC50 with TZM and with MT2 were 23.5 µM and 19.8 µM, respectively.

As to `NC[C@H](NC(=O)c1ccc(-c2ccc(C(F)(F)F)cc2)[nH]1)c1ncc(CO)s1`, the values for the CC50 with TZM and with MT2 were 35.6 µM and 36 µM, respectively.

On to `Cc1c(F)cc(-c2ccc(C(=O)N[C@H](CN)c3nc(CO)cs3)[nH]2)cc1F`, for which the half-maximal inhibitory concentration (IC50) in data set [7] worked out at 540 nM; in data set [8], 600 nM. In addition, the cytotoxic concentration (CC50) is 20.6 µM in the data set on TZM and 15.9 µM with MT2.

Turning to `NC[C@H](NC(=O)c1ccc(-c2cc(F)c(C(F)(F)F)c(F)c2)[nH]1)c1ncc(CO)s1`, the CC50 at 72 h in data set [9] is 23 µM. In addition, the CC50 at 96 h in data set [10] stood at 14.3 µM.

As to `CNC[C@@H](NC(=O)c1ccc(-c2cc(F)c(Cl)c(F)c2)[nH]1)c1nc(CO)cs1`, the IC50 was 250 nM in [7] and 400 nM in data set [8]. The values for the CC50 in the data set on TZM and in the data set on MT2 were 23.8 µM and 24 µM, respectively.

As for `CC(C)(O)c1csc([C@@H](CN)NC(=O)c2ccc(-c3cc(F)c(Cl)c(F)c3)[nH]2)n1`, the figures for the IC50 in data set [7] and in data set [8] were 560 nM and 800 nM, respectively. The CC50 is 27.2 µM in the data set with TZM and 18 µM in the data set with MT2.

For `NC[C@@H](NC(=O)c1ccc(-c2ccc(C(F)(F)F)c(F)c2)[nH]1)c1nc(CO)cs1`, the CC50 was determined as 17.3 µM in the data set with TZM and 20.5 µM in the data set with MT2.

`NC[C@H](NC(=O)c1ccc(-c2cc(F)c(Cl)c(F)c2)[nH]1)c1ncc(CO)o1`: the CC50 at 72 h in data set [9] worked out at 27.7 µM. For the same compound, the CC50 at 96 h in data set [10] turned out to be 26.5 µM.

With `NC[C@@H](NC(=O)c1ccc(-c2cc(F)c(Cl)c(F)c2)[nH]1)c1ncc(CO)s1`, the CC50 at 72 h in data set [9] was found to be 20.6 µM. Further, the CC50 at 96 h in [10] came to 17.4 µM.

As to `NC[C@H](NC(=O)c1ccc(-c2ccc(C(F)(F)F)cc2)[nH]1)c1nc(CO)cs1`, the IC50 in [7] was 470 nM; in [8] it was 300 nM. The CC50 with TZM was 24.4 µM; in the data set on MT2 it was 16.3 µM.

Consider `NC[C@H](NC(=O)c1ccc(-c2cc(F)c(Cl)c(F)c2)[nH]1)c1nc(CO)c(CO)s1`, for which the IC50 amounted to 2300 nM in data set [7] and 3000 nM in data set [8]. Also, the figures for the half-maximal cytotoxic concentration (CC50) in the data set with TZM and in the data set with MT2 were more than 70 µM and 96.7 µM, respectively.

As to `NC[C@H](NC(=O)c1ccc(-c2ccc(C(F)(F)F)c(F)c2)[nH]1)c1nc(CO)c(CO)s1`, the IC50 in data set [7] was 3100 nM; in data set [8], 3600 nM. For the same compound, the CC50 was more than 65 µM with TZM and 92.3 µM with MT2.

For the compound `NC[C@@H](NC(=O)c1ccc(-c2ccc(C(F)(F)F)cc2)[nH]1)c1nc(CO)cs1`, the IC50 came to 900 nM in data set [7] and 1750 nM in [8]. The figures for the half-maximal cytotoxic concentration (CC50) in the data set on TZM and in the data set on MT2 were 27.6 µM and 15.1 µM, respectively.

For the compound `NC[C@@H](NC(=O)c1ccc(-c2ccc(C(F)(F)F)c(F)c2)[nH]1)c1ncc(CO)s1`, the IC50 in data set [7] turned out to be 200 nM; in data set [8], 240 nM. The CC50 is 18.5 µM in the data set on TZM and 21.5 µM with MT2.

Turning to `NC[C@H](NC(=O)c1ccc(-c2ccc(C(F)(F)F)c(F)c2)[nH]1)c1ncc(CO)s1`, the half-maximal inhibitory concentration (IC50) in data set [7] turned out to be 440 nM; in [8], 250 nM. Also, the CC50 in the data set on TZM stood at 30.5 µM; with MT2, 25.6 µM.

Take `NC[C@@H](NC(=O)c1ccc(-c2cc(F)c(Cl)c(F)c2)[nH]1)c1nc(CO)c(CO)s1`: the IC50 in data set [7] came out at 2700 nM; in [8], 3340 nM. In addition, the CC50 in the data set with TZM came to 53 µM; in the data set on MT2 it was 89.9 µM.

In the case of `CNC[C@H](NC(=O)c1ccc(-c2ccc(C(F)(F)F)cc2)[nH]1)c1nc(CO)cs1`, the results for the IC50 in data set [7] and in [8] were 310 nM and 100 nM, respectively. The figures for the 50% cytotoxic concentration (CC50) with TZM and in the data set on MT2 were 22.4 µM and 17 µM, respectively.
